Data taken from ChEMBL document CHEMBL2146363, “Allylic thiocyanates as a new class of antitubercular agents” (Bioorg Med Chem Lett, 2012).
pIC50: −log10 of the molar value. Converted amounts (≈) assume the structure as drawn.

Assays:
[1] = system: Mycobacterium tuberculosis; experiment: Antitubercular activity against Mycobacterium tuberculosis H37Rv in GAS medium after 4 days by microplate alamar blue assay; format: functional; details: 96 h
Method in brief: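 Replicating M. tuberculosis H37Rv grown in GAS (glycerol–alanine–salts) medium. MIC determined by microplate Alamar Blue assay (MABA).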

[2] = system: Mycobacterium tuberculosis; experiment: Antitubercular activity against Mycobacterium tuberculosis H37Rv in 7H12 medium incubated for 10 days in anaerobic condition followed by incubation for 48 hrs in aerobic condition by low oxygen recovery assay; format: functional
Method in brief: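 Non-replicating M. tuberculosis H37Rv tested in 7H12 medium (palmitic acid carbon source, no glycerol) under low-oxygen conditions by the low-oxygen-recovery assay (LORA), which models persistence or latency. Read-out is MIC.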

[3] = system: Vero; experiment: Cytotoxicity against african green monkey Vero cells after 72 hrs by MTS assay; format: cell-based; details: Chlorocebus sabaeus
Method in brief: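 African green monkey kidney VERO cell line; toxicity read as half-maximal inhibitory concentration (IC50). Each reported value is the average of three individual measurements, rounded to the nearest dilution.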

[4] = system: Mycobacterium tuberculosis; experiment: Antitubercular activity against Mycobacterium tuberculosis H37Rv in 7H12 medium after 4 days by microplate alamar blue assay; format: functional; details: 96 h
Method in brief: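 Replicating M. tuberculosis H37Rv tested in Middlebrook 7H12 medium, which lacks glycerol and uses palmitic acid as carbon source. MIC read by microplate Alamar Blue assay (MABA).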

[5] = Selectivity ratio of IC50 for african green monkey Vero cells to MIC for Mycobacterium tuberculosis H37Rv in GAS medium; format: functional

Question: With `COC(=O)/C(=C/c1ccccc1)CSC(=N)Nc1ccccc1` as the compound, how does the MIC [1] read?
Answer: Its MIC is 16 µM (≈ 5.22 µg/mL).

Question: With `COC(=O)/C(=C/c1ccc([N+](=O)[O-])cc1)CN=[N+]=[N-]` as the compound, how does the MIC [1] read?
Answer: The MIC was 4 µM (≈ 1.05 µg/mL).

Question: And the MIC [2]?
Answer: The MIC was 16 µM (≈ 4.2 µg/mL).

Question: And the pIC50 [3]?
Answer: The pIC50 was < 4.19.

Question: What about the MIC [4] of the same compound?
Answer: The MIC was > 32 µM.

Question: For `COC(=O)/C(=C/c1ccccc1[N+](=O)[O-])CN=[N+]=[N-]`, which MIC [1] is on record?
Answer: Its MIC is 64 µM (≈ 16.8 µg/mL).

Question: For `COC(=O)/C(=C/C=C/c1ccccc1)CN=[N+]=[N-]`, which MIC [1] is on record?
Answer: Its MIC is 64 µM (≈ 15.6 µg/mL).

Question: Which MIC [1] does the source give for `COC(=O)/C(=C/c1ccc2c(c1)OCO2)CN=[N+]=[N-]` here?
Answer: Its MIC is 64 µM (≈ 16.7 µg/mL).

Question: With `COC(=O)/C(=C/c1ccc(OC)cc1)CN=[N+]=[N-]` as the compound, how does the MIC [1] read?
Answer: The MIC was > 128 µM.

Question: With `COC(=O)/C(=C/c1ccccc1)CN=[N+]=[N-]` as the compound, how does the MIC [1] read?
Answer: Its MIC is > 128 µM.

Question: Which MIC [1] does the source give for `COC(=O)/C(=C/c1ccc2ccccc2c1)CN=[N+]=[N-]` here?
Answer: The MIC was > 128 µM.

Question: For `COC(=O)/C(=C/c1ccc(Cl)cc1)CN=[N+]=[N-]`, which MIC [1] is on record?
Answer: The MIC was > 128 µM.

Question: For `COC(=O)/C(=C/c1ccccc1Cl)CN=[N+]=[N-]`, which MIC [1] is on record?
Answer: Its MIC is > 128 µM.

Question: For `COC(=O)/C(=C/c1ccc(Cl)cc1Cl)CN=[N+]=[N-]`, which MIC [1] is on record?
Answer: The MIC was > 128 µM.

Question: With `COC(=O)/C(=C/c1ccc([N+](=O)[O-])cc1)CSC#N` as the compound, how does the MIC [1] read?
Answer: The MIC was > 128 µM.

Question: Which MIC [1] does the source give for `COC(=O)/C(=C/c1ccccc1[N+](=O)[O-])CSC#N` here?
Answer: Its MIC is 8 µM (≈ 2.23 µg/mL).

Question: Which MIC [1] does the source give for `COC(=O)/C(=C/C=C/c1ccccc1)CSC#N` here?
Answer: The MIC was > 128 µM.

Question: For `COC(=O)/C(=C/c1ccc2c(c1)OCO2)CSC#N`, which MIC [1] is on record?
Answer: Its MIC is > 128 µM.

Question: For `COC(=O)/C(=C/c1ccc(OC)cc1)CSC#N`, which MIC [1] is on record?
Answer: Its MIC is 16 µM (≈ 4.21 µg/mL).

Question: Which MIC [1] does the source give for `COC(=O)/C(=C/c1ccc(OC)c(OC)c1)CSC#N` here?
Answer: The MIC was 16 µM (≈ 4.69 µg/mL).

Question: For `COC(=O)/C(=C/c1ccccc1)CSC#N`, which MIC [1] is on record?
Answer: The MIC was 1 µM (≈ 0.233 µg/mL).

Question: Which MIC [1] does the source give for `COC(=O)/C(=C/c1ccc2ccccc2c1)CSC#N` here?
Answer: Its MIC is 0.25 µM (≈ 0.0708 µg/mL).

Question: And the MIC [2]?
Answer: Its MIC is 16 µM (≈ 4.53 µg/mL).

Question: What about the Selectivity ratio [5] of the same compound?
Answer: The Selectivity ratio was >100.

Question: What about the pIC50 [3] of the same compound?
Answer: Its pIC50 is 4.49.

Question: And the MIC [4]?
Answer: Its MIC is 32 µM (≈ 9.07 µg/mL).

Question: What does the source list for `COC(=O)/C(=C/c1ccc(C)cc1)CSC#N`?
Answer: MIC [1]: 0.5 µM (≈ 0.124 µg/mL); MIC [2]: 16 µM (≈ 3.96 µg/mL); pIC50 [3]: 4.49; MIC [4]: 8 µM (≈ 1.98 µg/mL)

Question: With `COC(=O)/C(=C/c1ccc(Cl)cc1)CSC#N` as the compound, how does the MIC [1] read?
Answer: Its MIC is 0.25 µM (≈ 0.0669 µg/mL).

Question: What about the MIC [2] of the same compound?
Answer: The MIC was 8 µM (≈ 2.14 µg/mL).

Question: And the pIC50 [3]?
Answer: The pIC50 was 4.80.

Question: And the MIC [4]?
Answer: Its MIC is 8 µM (≈ 2.14 µg/mL).

Question: Which MIC [1] does the source give for `COC(=O)/C(=C/c1ccccc1Cl)CSC#N` here?
Answer: The MIC was > 128 µM.

Question: Which MIC [1] does the source give for `COC(=O)/C(=C/c1ccc(Cl)cc1Cl)CSC#N` here?
Answer: The MIC was > 128 µM.

Question: With `COC(=O)/C(=C/c1ccccc1Br)CSC#N` as the compound, how does the MIC [1] read?
Answer: The MIC was 0.25 µM (≈ 0.078 µg/mL).

Question: And the MIC [2]?
Answer: Its MIC is 4 µM (≈ 1.25 µg/mL).

Question: What about the Selectivity ratio [5] of the same compound?
Answer: Its Selectivity ratio is >100.

Question: And the pIC50 [3]?
Answer: Its pIC50 is 4.49.

Question: And the MIC [4]?
Answer: The MIC was 8 µM (≈ 2.5 µg/mL).

Question: With `COC(=O)/C(=C/c1ccc(Br)cc1)CSC#N` as the compound, how does the MIC [1] read?
Answer: Its MIC is 0.25 µM (≈ 0.078 µg/mL).

Question: And the MIC [2]?
Answer: The MIC was 16 µM (≈ 5 µg/mL).

Question: And the Selectivity ratio [5]?
Answer: The Selectivity ratio was >100.

Question: What about the pIC50 [3] of the same compound?
Answer: Its pIC50 is 4.49.

Question: What about the MIC [4] of the same compound?
Answer: The MIC was 16 µM (≈ 5 µg/mL).

Question: Which results are given for `COC(=O)/C(=C/c1ccc(F)cc1)CSC#N`?
Answer: MIC [1]: 0.5 µM (≈ 0.126 µg/mL); MIC [2]: 16 µM (≈ 4.02 µg/mL); pIC50 [3]: 4.49; MIC [4]: 16 µM (≈ 4.02 µg/mL)

Question: For `COC(=O)/C(=C/c1ccc([N+](=O)[O-])cc1)CSC(=N)N`, which MIC [1] is on record?
Answer: Its MIC is 8 µM (≈ 2.36 µg/mL).

Question: What about the MIC [4] of the same compound?
Answer: The MIC was 64 µM (≈ 18.9 µg/mL).

Question: With `COC(=O)/C(=C/c1ccc2c(c1)OCO2)CSC(=N)N` as the compound, how does the MIC [1] read?
Answer: The MIC was > 128 µM.

Question: With `COC(=O)/C(=C/c1ccc(OC)cc1)CSC(=N)N` as the compound, how does the MIC [1] read?
Answer: The MIC was 32 µM (≈ 8.97 µg/mL).

Question: With `COC(=O)/C(=C/c1ccccc1)CSC(=N)N` as the compound, how does the MIC [1] read?
Answer: Its MIC is 64 µM (≈ 16 µg/mL).

Question: For `COC(=O)/C(=C/c1ccccc1Cl)CSC(=N)N`, which MIC [1] is on record?
Answer: Its MIC is > 128 µM.

Question: Which MIC [1] does the source give for `COC(=O)/C(=C/c1ccc([N+](=O)[O-])cc1)CSC(=N)Nc1ccccc1` here?
Answer: Its MIC is 4 µM (≈ 1.49 µg/mL).

Question: And the MIC [2]?
Answer: Its MIC is > 64 µM.

Question: And the pIC50 [3]?
Answer: The pIC50 was < 4.19.

Question: What about the MIC [4] of the same compound?
Answer: The MIC was > 32 µM.

Question: Which MIC [1] does the source give for `COC(=O)/C(=C/c1cccc([N+](=O)[O-])c1)CSC(=N)Nc1ccccc1` here?
Answer: The MIC was 16 µM (≈ 5.94 µg/mL).

Question: With `COC(=O)/C(=C/c1ccccc1[N+](=O)[O-])CSC(=N)Nc1ccccc1` as the compound, how does the MIC [1] read?
Answer: The MIC was 16 µM (≈ 5.94 µg/mL).

Question: For `COC(=O)/C(=C/c1ccc2c(c1)OCO2)CSC(=N)Nc1ccccc1`, which MIC [1] is on record?
Answer: The MIC was 16 µM (≈ 5.93 µg/mL).

Question: With `COC(=O)/C(=C/c1ccc(OC)cc1)CSC(=N)Nc1ccccc1` as the compound, how does the MIC [1] read?
Answer: Its MIC is 16 µM (≈ 5.7 µg/mL).

Question: Which MIC [1] does the source give for `COC(=O)/C(=C/c1ccc(C)cc1)CSC(=N)Nc1ccccc1` here?
Answer: Its MIC is 16 µM (≈ 5.45 µg/mL).

Question: For `COC(=O)/C(=C/c1ccc(Cl)cc1)CSC(=N)Nc1ccccc1`, which MIC [1] is on record?
Answer: Its MIC is 8 µM (≈ 2.89 µg/mL).

Question: For `COC(=O)/C(=C/c1ccc(F)cc1)CSC(=N)Nc1ccccc1`, which MIC [1] is on record?
Answer: Its MIC is 8 µM (≈ 2.76 µg/mL).

Question: With `COC(=O)/C(=C/c1ccccc1)CS/C(=N\C(C)=O)NC(C)=O` as the compound, how does the MIC [1] read?
Answer: The MIC was 32 µM (≈ 10.7 µg/mL).

Question: For `COC(=O)/C(=C/c1ccccc1Cl)CS/C(=N\C(C)=O)NC(C)=O`, which MIC [1] is on record?
Answer: Its MIC is 32 µM (≈ 11.8 µg/mL).
